The target in experiment [1] is T1, GMIIb (Golgi α-mannosidase) (Drosophila melanogaster, UniProt Q9VF33).
T1 sequence (Q9VF33 31-1249): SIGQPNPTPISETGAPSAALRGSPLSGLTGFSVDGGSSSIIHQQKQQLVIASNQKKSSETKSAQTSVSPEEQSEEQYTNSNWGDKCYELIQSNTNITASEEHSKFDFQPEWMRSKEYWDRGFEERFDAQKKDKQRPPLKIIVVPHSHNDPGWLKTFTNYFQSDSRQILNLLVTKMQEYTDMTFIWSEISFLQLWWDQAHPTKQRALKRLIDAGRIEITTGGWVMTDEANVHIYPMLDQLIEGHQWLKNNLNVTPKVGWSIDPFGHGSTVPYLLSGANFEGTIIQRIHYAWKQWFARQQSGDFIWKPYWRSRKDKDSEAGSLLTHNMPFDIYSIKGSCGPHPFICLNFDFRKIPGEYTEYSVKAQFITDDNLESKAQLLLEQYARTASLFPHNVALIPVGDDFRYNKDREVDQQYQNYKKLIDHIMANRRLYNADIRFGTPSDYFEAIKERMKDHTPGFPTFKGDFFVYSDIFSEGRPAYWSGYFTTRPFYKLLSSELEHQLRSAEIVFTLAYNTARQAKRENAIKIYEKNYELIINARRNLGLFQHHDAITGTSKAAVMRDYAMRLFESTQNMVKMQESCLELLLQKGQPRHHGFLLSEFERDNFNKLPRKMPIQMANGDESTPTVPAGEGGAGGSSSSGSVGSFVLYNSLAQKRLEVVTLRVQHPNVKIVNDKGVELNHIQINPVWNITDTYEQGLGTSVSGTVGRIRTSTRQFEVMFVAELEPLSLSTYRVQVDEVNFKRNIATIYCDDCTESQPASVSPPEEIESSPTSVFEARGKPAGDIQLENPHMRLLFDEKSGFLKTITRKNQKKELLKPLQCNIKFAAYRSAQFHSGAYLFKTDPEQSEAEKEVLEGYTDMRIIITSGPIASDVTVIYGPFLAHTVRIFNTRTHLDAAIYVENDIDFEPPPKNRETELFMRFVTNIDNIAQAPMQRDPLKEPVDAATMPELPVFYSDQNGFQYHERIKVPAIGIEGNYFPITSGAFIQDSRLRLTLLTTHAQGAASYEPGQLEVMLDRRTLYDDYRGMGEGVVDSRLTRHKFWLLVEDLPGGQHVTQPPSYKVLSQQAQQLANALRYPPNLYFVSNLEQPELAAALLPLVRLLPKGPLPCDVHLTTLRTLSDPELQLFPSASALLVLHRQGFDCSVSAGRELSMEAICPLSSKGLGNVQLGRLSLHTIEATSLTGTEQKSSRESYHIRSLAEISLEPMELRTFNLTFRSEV
Kind of experiment: α-mannosidase inhibition assay with pNP-Man, GMIIb. Particulars: for SI^a = IC50(LManII)/IC50(GMIIb): selectivity index. Type of experiment: biochemical.

For experiment [2], the target named is T2, LManII (lysosomal α-mannosidase) (Drosophila melanogaster, UniProt Q9VKV1).
T2 sequence (Q9VKV1 25-1080): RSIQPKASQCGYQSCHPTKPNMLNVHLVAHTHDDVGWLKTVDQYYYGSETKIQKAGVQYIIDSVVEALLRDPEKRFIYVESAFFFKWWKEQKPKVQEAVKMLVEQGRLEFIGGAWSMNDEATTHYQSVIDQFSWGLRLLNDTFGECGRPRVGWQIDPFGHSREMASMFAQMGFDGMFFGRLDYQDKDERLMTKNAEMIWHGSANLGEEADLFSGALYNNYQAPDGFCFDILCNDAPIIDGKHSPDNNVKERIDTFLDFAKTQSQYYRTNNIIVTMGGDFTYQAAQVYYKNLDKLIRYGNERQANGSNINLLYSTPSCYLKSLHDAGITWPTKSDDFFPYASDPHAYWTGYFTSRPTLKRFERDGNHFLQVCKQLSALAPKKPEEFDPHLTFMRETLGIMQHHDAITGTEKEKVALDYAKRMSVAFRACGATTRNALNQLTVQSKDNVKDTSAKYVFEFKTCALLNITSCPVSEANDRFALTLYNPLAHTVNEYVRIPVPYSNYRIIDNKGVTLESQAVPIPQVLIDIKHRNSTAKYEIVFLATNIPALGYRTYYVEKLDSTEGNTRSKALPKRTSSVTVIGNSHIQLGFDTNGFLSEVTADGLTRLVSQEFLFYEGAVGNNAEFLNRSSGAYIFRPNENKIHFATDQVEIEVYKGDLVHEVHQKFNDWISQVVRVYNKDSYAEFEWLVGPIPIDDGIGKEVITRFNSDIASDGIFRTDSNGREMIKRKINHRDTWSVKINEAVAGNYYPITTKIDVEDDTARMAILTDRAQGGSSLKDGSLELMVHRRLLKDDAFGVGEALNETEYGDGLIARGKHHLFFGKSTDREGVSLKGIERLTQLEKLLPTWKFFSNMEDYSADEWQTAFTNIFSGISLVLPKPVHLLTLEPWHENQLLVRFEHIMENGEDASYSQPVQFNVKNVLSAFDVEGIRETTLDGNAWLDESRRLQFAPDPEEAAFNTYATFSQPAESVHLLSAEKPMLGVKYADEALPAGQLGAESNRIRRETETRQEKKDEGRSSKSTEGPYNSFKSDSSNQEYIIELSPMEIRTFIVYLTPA
Kind of experiment: α-mannosidase inhibition assay with pNP-Man, LManII. Type of experiment: biochemical. The conditions noted are these: for Ki: Dixon plots, pNP-Man 0.5-4 mM. The procedure, abridged: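 Recombinant Drosophila lysosomal α-mannosidase, isolated and purified, assayed in 50 mM acetate buffer at pH 5.2. Compound (50 mM DMSO solution diluted in water) preincubated with enzyme 5 min at rt before pNP-Man was added. Incubated 1-2 h at 37 °C, stopped with 0.5 M sodium carbonate, p-nitrophenol read at 405 nm. […] Three independent experiments in duplicate.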

[3] abbreviates: read-out: IC50 GMIIb, 2 mM pNP-Man, pH 6.0.
Setting [4] is: read-out: Ki GMIIb, Dixon plots, pNP-Man 0.5-4 mM, pH 6.0.
Where [5] appears, read: read-out: IC50 LManII, 2 mM pNP-Man, pH 5.2.

Read-outs that look alike come from different tables or passages of the source.

The IC50 is the concentration that inhibits the measured activity by half. Consider `OC[C@@H]1[C@H](O)[C@H](O)CN1Cc1ccccc1` [Compound 4, N-Benzyl-1,4-dideoxy-1,4-imino-d-lyxitol], for which the IC50 in experiment [1] is 11 ± 1.3 µM; in experiment [2] it was 675 ± 67 µM. In experiment [1], the “SI^a = IC50(LManII)/IC50(GMIIb)” value is on record as 61.

As a reminder, the Ki is the equilibrium dissociation constant of an inhibitor or competing ligand from its target. For `Cl.N=C(N)NCc1ccc(CN2C[C@@H](O)[C@@H](O)[C@H]2CO)cc1` [Compound 9, 1,4-Dideoxy-N-4-guanidinomethylbenzyl-1,4-imino-d-lyxitol hydrochloride], the results for the IC50 in experiment [1] (setting [3]) and in experiment [2] (setting [5]) were 2.4 ± 0.1 µM and 340 ± 35 µM, respectively. For the same compound, the Ki was determined as 0.83 µM in experiment [1] (setting [4]) and 165 µM in experiment [2] (read-out: Ki LManII, pH 5.2). The “SI^a = IC50(LManII)/IC50(GMIIb)” value in experiment [1] was found to be 142.

On to `OCC1C(O)C(O)CN1Cc1ccc(I)cc1` (stereo not drawn) [Compound 16, 1,4-Dideoxy-1,4-imino-N-4-iodobenzyl-d-lyxitol], for which the figures for the IC50 in experiment [1] (setting [3]) and in experiment [2] (setting [5]) were 4.4 ± 0.2 µM and 460 ± 53 µM, respectively. Besides, in experiment [1], the “SI^a = IC50(LManII)/IC50(GMIIb)” value stood at 105.

On to `OC[C@@H]1[C@H](O)[C@H](O)CN1Cc1ccc2ccccc2c1` [Compound 17, 1,4-Dideoxy-1,4-imino-N-(naphthalen-2-ylmethyl)-d-lyxitol], for which the IC50 in experiment [1] (setting [3]) was 7.6 ± 1.1 µM; in experiment [1] (read-out: IC50 GMIIb, 2 mM pNP-Man, pH 6.0, listed as N-2-naphtylmethyl) it was 2.4 µM; in experiment [2] (setting [5]), 845 ± 170 µM. For the same compound, in experiment [1], the “SI^a = IC50(LManII)/IC50(GMIIb)” value came out at 111.

With `OCC1C(O)C(O)CN1CCc1cccc2ccccc12` (stereo not drawn) [Compound 18, 1,4-Dideoxy-1,4-imino-N-(2-(naphthalen-1-yl)ethyl)-d-lyxitol], the IC50 amounted to 0.45 ± 0.08 µM in experiment [1] (setting [3]) and 12 ± 1.3 µM in experiment [2] (setting [5]). The Ki in experiment [1] (setting [4]) came to 0.16 µM; in experiment [1] (read-out: Ki(GMIIb)) it was 0.15 µM; in experiment [2] (read-out: Ki LManII, pH 5.2) it was 3.9 µM. For the same compound, the “SI^a = IC50(LManII)/IC50(GMIIb)” value in experiment [1] was found to be 27.

On to `OC[C@@H]1[C@H](O)[C@H](O)CN1CC1CCCCC1` [Compound 19, N-Cyclohexylmethyl-1,4-dideoxy-1,4-imino-d-lyxitol], for which, in experiment [1], the half-inhibitory concentration (IC50) is 3.5 ± 0.3 µM and the “SI^a = IC50(LManII)/IC50(GMIIb)” value came to 54. Moreover, in experiment [2], the IC50 came to 190 ± 53 µM.

On to `OC[C@@H]1[C@H](O)[C@H](O)CN1CC1CCOCC1` [Compound 20], for which the IC50 in experiment [1] (setting [3]) turned out to be 15.5 ± 0.5 µM; in experiment [2] (setting [5]), 980 ± 102 µM. Besides, the “SI^a = IC50(LManII)/IC50(GMIIb)” value in experiment [1] is given as 63.

Turning to `CCCCCCCCCCCCN1C[C@@H](O)[C@@H](O)[C@H]1CO` [Compound 21, 1,4-Dideoxy-N-dodecyl-1,4-imino-d-lyxitol], in experiment [1], the IC50 stood at 0.4 ± 0.05 µM and the “SI^a = IC50(LManII)/IC50(GMIIb)” value came out at 30. It took 11.8 ± 1.2 µM to reach half-maximal inhibition in experiment [2] (IC50).

As for `Cl.N=C(N)NCCCCCCCCCCN1C[C@@H](O)[C@@H](O)[C@H]1CO` [Compound 25, 1,4-Dideoxy-N-(10-guanidinodecyl)-1,4-imino-d-lyxitol hydrochloride], in experiment [1], the IC50 was determined as 0.45 ± 0.1 µM and the “SI^a = IC50(LManII)/IC50(GMIIb)” value came out at 18. In experiment [2], this compound came in with an IC50 of 8.3 ± 2.1 µM.

Take `Cl.N=C(N)CCCCCCCCCN1C[C@@H](O)[C@@H](O)[C@H]1CO` [Compound 26, N-(9-amidinononyl)-1,4-dideoxy-1,4-imino-d-lyxitol hydrochloride]: in experiment [1], the IC50 is 0.19 ± 0.02 µM, the Ki is 0.04 µM and the “SI^a = IC50(LManII)/IC50(GMIIb)” value was 35. Further, 6.7 ± 1.2 µM corresponded to half-maximal inhibition in experiment [2] (IC50). In addition, the affinity in experiment [2] (Ki LManII, pH 5.2), expressed as Ki, was 3.2 µM.
